In ChEMBL document CHEMBL3124823, “1,2,3-Triazole-containing derivatives of rupestonic acid: click-chemical synthesis and antiviral activities against influenza viruses” (Eur J Med Chem, 2014):
In brackets after ≈: the same amount, converted by molar mass.

System: Influenza A virus
Experiment: Antiviral activity against oseltamivir-resistant Influenza A virus (A/Tianjinjinnan/15/2009/H1N1) infected in MDCK cells assessed as inhibition of virus-induced cytopathicity after 40 hrs
Assay type: functional, organism-based
Details: A/Tianjin-Jinnan/15/2009(H1N1)
Summary of the method: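 CPE reduction in MDCK cells: cells grown 24 h at 37 °C, 5% CO2, then infected and held 2 h at 37 °C before the inoculum was removed. Threefold serial drug dilutions (8 levels from 20 mg/mL DMSO stocks) were added and incubated 40 h at 37 °C. CPE inhibition was scored against cell and virus controls to give IC50. Ribavirin and oseltamivir were the controls.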

SMILES	IC50 [µg/mL]
C=C(C(=O)OCc1cn(Cc2cccc(OC)c2)nn1)[C@@H]1CC[C@H](C)[C@@H]2CC(=O)C(C)=C2C1	> 22.2
C=C(C(=O)OCc1cn(Cc2ccccc2F)nn1)[C@@H]1CC[C@H](C)[C@@H]2CC(=O)C(C)=C2C1	> 22.2
C=C(C(=O)OCc1cn(Cc2ccc(F)cc2)nn1)[C@@H]1CC[C@H](C)[C@@H]2CC(=O)C(C)=C2C1	> 22.2
C=C(C(=O)OCc1cn(Cc2ccc(OC)cc2)nn1)[C@@H]1CC[C@H](C)[C@@H]2CC(=O)C(C)=C2C1	22.2 (≈ 49.4 µM)
C=C(C(=O)NCc1cn(Cc2ccc(Cl)c(Cl)c2)nn1)[C@@H]1CC[C@H](C)[C@@H]2CC(=O)C(C)=C2C1	22.2 (≈ 45.6 µM)
C=C(C(=O)NCc1cn(Cc2ccc(OC)cc2)nn1)[C@@H]1CC[C@H](C)[C@@H]2CC(=O)C(C)=C2C1	> 22.2
C=C(C(=O)OCc1cn(Cc2cccc(F)c2)nn1)[C@@H]1CC[C@H](C)[C@@H]2CC(=O)C(C)=C2C1	> 22.2
C=C(C(=O)NCc1cn(Cc2ccccc2)nn1)[C@@H]1CC[C@H](C)[C@@H]2CC(=O)C(C)=C2C1	> 22.2
C=C(C(=O)NCc1cn(Cc2cccc(Cl)c2)nn1)[C@@H]1CC[C@H](C)[C@@H]2CC(=O)C(C)=C2C1	> 7.41
C=C(C(=O)OCc1cn(Cc2ccc(C)cc2)nn1)[C@@H]1CC[C@H](C)[C@@H]2CC(=O)C(C)=C2C1	> 22.2
NC(=O)c1ncn([C@@H]2O[C@H](CO)[C@@H](O)[C@H]2O)n1 [RIBAVIRIN]	6.5 (≈ 26.6 µM)
C=C(C(=O)NCc1cn(C2C=CCCC2)nn1)[C@@H]1CC[C@H](C)[C@@H]2CC(=O)C(C)=C2C1 (some centres not stated)	19.7 (≈ 48.3 µM)
C=C(C(=O)NCc1cn(Cc2ccc(F)cc2)nn1)[C@@H]1CC[C@H](C)[C@@H]2CC(=O)C(C)=C2C1	> 66.7
C=C(C(=O)OCc1cn(Cc2cccc(Cl)c2)nn1)[C@@H]1CC[C@H](C)[C@@H]2CC(=O)C(C)=C2C1	> 66.7
C=C(C(=O)OCc1cn(C2C=CCCC2)nn1)[C@@H]1CC[C@H](C)[C@@H]2CC(=O)C(C)=C2C1 (some centres not stated)	> 7.41
C=C(C(=O)OCc1cn(Cc2ccccc2Cl)nn1)[C@@H]1CC[C@H](C)[C@@H]2CC(=O)C(C)=C2C1	59.2 (≈ 130 µM)

SMILES	IC50 [µg/mL]
C=C(C(=O)NCc1cn(Cc2ccc(C)cc2)nn1)[C@@H]1CC[C@H](C)[C@@H]2CC(=O)C(C)=C2C1	> 22.2
C=C(C(=O)OCc1cn(Cc2ccc(Cl)cc2)nn1)[C@@H]1CC[C@H](C)[C@@H]2CC(=O)C(C)=C2C1	> 22.2
C=C(C(=O)OCc1cn(Cc2ccccc2)nn1)[C@@H]1CC[C@H](C)[C@@H]2CC(=O)C(C)=C2C1	> 7.41
C=C(C(=O)OCc1cn(Cc2ccc(Cl)c(Cl)c2)nn1)[C@@H]1CC[C@H](C)[C@@H]2CC(=O)C(C)=C2C1	> 7.41
C=C(C(=O)NCc1cn(Cc2ccccc2C)nn1)[C@@H]1CC[C@H](C)[C@@H]2CC(=O)C(C)=C2C1	> 22.2
C=C(C(=O)OCc1cn(C2CCCCC2)nn1)[C@@H]1CC[C@H](C)[C@@H]2CC(=O)C(C)=C2C1	59.2 (≈ 144 µM)
C=C(C(=O)OCc1cn(Cc2cccc(C)c2)nn1)[C@@H]1CC[C@H](C)[C@@H]2CC(=O)C(C)=C2C1	19.7 (≈ 45.5 µM)
CCOC(=O)C1=C[C@@H](OC(CC)CC)[C@H](NC(C)=O)[C@@H](N)C1 [OSELTAMIVIR]	> 500
C=C(C(=O)NCc1cn(Cc2cccc(F)c2)nn1)[C@@H]1CC[C@H](C)[C@@H]2CC(=O)C(C)=C2C1	> 22.2
C=C(C(=O)NCc1cn(Cc2ccccc2Cl)nn1)[C@@H]1CC[C@H](C)[C@@H]2CC(=O)C(C)=C2C1	> 7.41
C=C(C(=O)OCc1cn(Cc2ccccc2C)nn1)[C@@H]1CC[C@H](C)[C@@H]2CC(=O)C(C)=C2C1	> 22.2
C=C(C(=O)NCc1cn(Cc2ccc(Cl)cc2)nn1)[C@@H]1CC[C@H](C)[C@@H]2CC(=O)C(C)=C2C1	> 2.47
C=C(C(=O)NCc1cn(Cc2cccc(C)c2)nn1)[C@@H]1CC[C@H](C)[C@@H]2CC(=O)C(C)=C2C1	> 22.2
C=C(C(=O)NCc1cn(C2CCCCC2)nn1)[C@@H]1CC[C@H](C)[C@@H]2CC(=O)C(C)=C2C1	22.2 (≈ 54.1 µM)
C=C(C(=O)NCc1cn(Cc2cccc(OC)c2)nn1)[C@@H]1CC[C@H](C)[C@@H]2CC(=O)C(C)=C2C1	> 22.2
C=C(C(=O)NCc1cn(Cc2ccccc2F)nn1)[C@@H]1CC[C@H](C)[C@@H]2CC(=O)C(C)=C2C1	> 66.7
